Test results taken from ChEMBL document CHEMBL4308835, “Fluorine-Substituted Pyrrolo[2,3- d]Pyrimidine Analogues with Tumor Targeting via Cellular Uptake by Folate Receptor α and the Proton-Coupled Folate Transporter and Inhibition of de Novo Purine Nucleotide Biosynthesis” (J Med Chem, 2018).
pIC50, pKi: −log10 of the molar value. Active and inactive are the calls of the source. No cut-off for these calls is given here.

Tests used:
IGROV-1 [1] = assay: Antiproliferative activity against human IGROV1 cells harboring non targeted control shRNA sequence after 96 hrs by Cell-Titer Blue assay; assay type: functional, cell-based; details: IGROV-1, 96 h
IGROV-1 [2] = assay: Antiproliferative activity against FRalpha […] human IGROV1 KD4 cells after 96 hrs by Cell-Titer Blue assay; assay type: functional, cell-based; details: IGROV-1, 96 h
[3] = Antiproliferative activity in Chinese hamster R2 cells deficient in RFC, PCFT, and FRalpha assessed as reduction in cell growth after 96 hrs by Cell-Titer Blue assay; assay type: cell-based; details: Cricetulus griseus, R2, 96 h
[4] = target: T1, Proton-coupled folate transporter (Homo sapiens) (UniProt Q96NT5); assay: Inhibition of human PCFT expressed in Chinese hamster R2/PCFT4 cells assessed as reduction in [3H]MTX uptake at pH 5.5 at 1 uM measured over 2 mins relative to control; assay type: cell-based
T1 sequence (whole entry): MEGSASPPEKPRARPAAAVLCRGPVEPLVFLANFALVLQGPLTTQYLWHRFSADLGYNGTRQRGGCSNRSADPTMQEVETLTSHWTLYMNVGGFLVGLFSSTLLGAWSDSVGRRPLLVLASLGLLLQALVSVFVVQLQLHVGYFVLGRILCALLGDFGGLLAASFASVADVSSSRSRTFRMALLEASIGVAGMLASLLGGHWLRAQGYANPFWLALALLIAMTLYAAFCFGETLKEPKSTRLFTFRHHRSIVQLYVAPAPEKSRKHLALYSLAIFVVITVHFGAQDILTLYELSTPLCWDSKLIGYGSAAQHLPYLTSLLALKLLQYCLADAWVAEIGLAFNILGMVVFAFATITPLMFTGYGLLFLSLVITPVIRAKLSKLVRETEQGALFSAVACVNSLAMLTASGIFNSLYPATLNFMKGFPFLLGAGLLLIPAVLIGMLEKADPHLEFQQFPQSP

[5] = target: T2, Proton-coupled folate transporter (Homo sapiens, UniProt Q96NT5); assay: Inhibition of human PCFT expressed in Chinese hamster R2/PCFT4 cells assessed as reduction in [3H]MTX uptake at pH 5.5 measured over 2 mins by Dixon plot analysis; assay type: cell-based
T2 sequence (Q96NT5 whole entry): T1 sequence (whole entry)
How it was run: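 Competitor concentrations ranged from 0.05 to 0.5 μM. Ki was obtained by Dixon plot. Mean ± SE of four independent experiments.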

[6] = target: T3, Reduced folate transporter (Homo sapiens) (UniProt P41440); assay: Inhibition of human RFC2 expressed in human HeLa R1-11 cells assessed as reduction in [3H]MTX uptake at pH 7.2 at 10 uM measured over 2 mins relative to control
T3 sequence (whole entry): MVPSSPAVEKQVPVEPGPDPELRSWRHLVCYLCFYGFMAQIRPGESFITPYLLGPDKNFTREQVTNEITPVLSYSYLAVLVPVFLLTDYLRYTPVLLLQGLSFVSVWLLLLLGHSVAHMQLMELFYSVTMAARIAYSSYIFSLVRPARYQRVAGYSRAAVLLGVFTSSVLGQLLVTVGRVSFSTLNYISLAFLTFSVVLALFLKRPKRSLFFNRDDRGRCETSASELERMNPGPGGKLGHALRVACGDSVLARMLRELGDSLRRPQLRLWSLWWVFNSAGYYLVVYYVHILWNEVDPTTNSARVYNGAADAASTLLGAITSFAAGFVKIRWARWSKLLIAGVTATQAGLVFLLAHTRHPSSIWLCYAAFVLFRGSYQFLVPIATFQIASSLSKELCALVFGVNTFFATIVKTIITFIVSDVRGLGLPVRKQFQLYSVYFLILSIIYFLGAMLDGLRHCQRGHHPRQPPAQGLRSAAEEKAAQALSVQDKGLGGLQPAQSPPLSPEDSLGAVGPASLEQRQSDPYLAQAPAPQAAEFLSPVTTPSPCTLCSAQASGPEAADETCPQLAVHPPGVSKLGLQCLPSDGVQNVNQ

[7] = target: T1, Proton-coupled folate transporter (Homo sapiens); assay: Inhibition of human PCFT expressed in Chinese hamster R2/PCFT4 cells assessed as reduction in [3H]MTX uptake at pH 5.5 at 10 uM measured over 2 mins relative to control; assay type: cell-based
[8] = target: Folate receptor beta (Homo sapiens) (UniProt P14207); assay: Displacement of [3H]folic acid from human FRbeta expressed in Chinese hamster D4 cells at 10 to 1000 nM after 15 mins; assay type: cell-based
Chain of Folate receptor beta (Homo sapiens) (P14207 17-230 limits assumed): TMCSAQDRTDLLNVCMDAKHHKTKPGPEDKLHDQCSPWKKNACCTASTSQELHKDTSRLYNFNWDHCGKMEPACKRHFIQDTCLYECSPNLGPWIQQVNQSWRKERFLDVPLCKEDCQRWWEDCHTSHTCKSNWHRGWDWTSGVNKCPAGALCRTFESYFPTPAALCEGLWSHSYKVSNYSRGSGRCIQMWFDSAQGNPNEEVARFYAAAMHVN
How it was run: (§1)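 RT16 (FRα) or D4 (FRβ) CHO cells at ~80% confluence were washed with PBS at 4 °C, then with pH 3.5 acetate buffer to strip bound folate, then HEPES-buffered saline pH 7.4. Cells were incubated with 50 nM [³H]folic acid plus competitor (10–1000 nM) for 15 min at 4 °C, washed, and solubilized in NaOH. Bound radioactivity was normalized to protein.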

[9] = Binding affinity to human PCFT expressed in Chinese hamster R2/PCFT4 cells assessed as antiproliferative activity measured as reduction in cell growth after 96 hrs by Cell-Titer Blue assay
A2780 = assay: Antiproliferative activity against human A2780 cells after 96 hrs by Cell-Titer Blue assay; assay type: functional, cell-based; details: A2780, 96 h
[10] = target: T1, Proton-coupled folate transporter (Homo sapiens); assay: Inhibition of human PCFT expressed in Chinese hamster R2/PCFT4 cells assessed as reduction in [3H]MTX uptake at pH 5.5 at 1 to 10 uM measured over 2 mins; assay type: cell-based
[11] = target: T4, Trifunctional purine biosynthetic protein adenosine-3 (Homo sapiens, UniProt P22102); assay: Inhibition of GARFTase in human IGROV1 cells assessed as decrease in incorporation of [14C(U)glycine into [14C]formyl GAR formation after 24 hrs; assay type: cell-based
T4 sequence (P22102 whole entry): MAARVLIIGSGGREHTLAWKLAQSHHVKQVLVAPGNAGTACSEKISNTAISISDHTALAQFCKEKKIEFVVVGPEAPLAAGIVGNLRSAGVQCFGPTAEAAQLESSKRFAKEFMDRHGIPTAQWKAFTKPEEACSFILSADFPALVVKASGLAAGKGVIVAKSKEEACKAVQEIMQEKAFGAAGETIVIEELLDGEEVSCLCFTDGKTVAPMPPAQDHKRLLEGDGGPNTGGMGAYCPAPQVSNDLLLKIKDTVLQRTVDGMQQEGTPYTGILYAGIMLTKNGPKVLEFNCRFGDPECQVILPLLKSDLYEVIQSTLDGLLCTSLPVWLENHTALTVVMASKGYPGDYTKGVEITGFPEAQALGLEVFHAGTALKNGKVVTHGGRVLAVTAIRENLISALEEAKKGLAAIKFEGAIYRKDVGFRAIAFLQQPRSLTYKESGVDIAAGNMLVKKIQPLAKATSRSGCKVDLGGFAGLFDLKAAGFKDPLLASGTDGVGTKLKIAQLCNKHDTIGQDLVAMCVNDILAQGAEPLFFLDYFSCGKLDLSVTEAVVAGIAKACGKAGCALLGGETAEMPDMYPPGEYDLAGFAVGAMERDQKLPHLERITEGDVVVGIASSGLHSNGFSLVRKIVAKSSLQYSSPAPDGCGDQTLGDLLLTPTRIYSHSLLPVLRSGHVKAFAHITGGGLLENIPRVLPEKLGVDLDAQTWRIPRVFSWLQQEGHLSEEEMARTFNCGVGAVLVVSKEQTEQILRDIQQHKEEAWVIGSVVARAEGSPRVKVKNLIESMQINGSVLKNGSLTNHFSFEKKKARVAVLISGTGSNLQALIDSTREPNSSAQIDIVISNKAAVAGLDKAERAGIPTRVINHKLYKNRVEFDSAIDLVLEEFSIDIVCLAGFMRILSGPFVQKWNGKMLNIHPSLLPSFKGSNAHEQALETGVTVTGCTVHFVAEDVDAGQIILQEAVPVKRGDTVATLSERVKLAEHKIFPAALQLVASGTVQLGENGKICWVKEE

[12] = Binding affinity to human RFC expressed in Chinese hamster PC43-10 cells assessed as antiproliferative activity measured as reduction in cell growth after 96 hrs by Cell-Titer Blue assay
IGROV-1 [13] = assay: Antiproliferative activity against wild type human IGROV1 cells after 96 hrs by Cell-Titer Blue assay; assay type: functional, cell-based; details: IGROV-1, 96 h
[14] = target: Folate receptor alpha (Homo sapiens) (UniProt P15328); assay: Displacement of [3H]folic acid from human FRalpha expressed in Chinese hamster RT16 cells at 10 to 1000 nM after 15 mins; assay type: cell-based; how it was run: as §1
Chain of Folate receptor alpha (Homo sapiens) (P15328 25-234 limits assumed): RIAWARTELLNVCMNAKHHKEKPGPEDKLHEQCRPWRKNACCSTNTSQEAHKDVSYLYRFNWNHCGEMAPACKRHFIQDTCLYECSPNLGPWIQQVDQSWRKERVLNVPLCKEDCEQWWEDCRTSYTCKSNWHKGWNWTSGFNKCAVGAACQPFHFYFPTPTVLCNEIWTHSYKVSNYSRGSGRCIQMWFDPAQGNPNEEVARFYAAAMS

IGROV-1 [15] = assay: Antiproliferative activity against FRalpha […] human IGROV1 KD10 cells after 96 hrs by Cell-Titer Blue assay; assay type: functional, cell-based; details: IGROV-1, 96 h
[16] = target: T3, Reduced folate transporter (Homo sapiens); assay: Inhibition of human RFC2 expressed in human HeLa R1-11 cells assessed as reduction in [3H]MTX uptake at pH 7.2 at 10 uM measured over 2 mins relative to control; assay type: cell-based

Nc1nc2[nH]c(CCCc3csc(C(=O)N[C@@H](CCC(=O)O)C(=O)O)c3)cc2c(=O)[nH]1
pIC50 (IGROV-1 [1]): 7.89 | pIC50 (IGROV-1 [2]): 7.09 | pIC50 [3]: 6.45 | inhibition [4]: Active | pKi [5]: 6.55 | inhibition [6]: < 30% | inhibition [7]: Active | inhibition [8]: Active | pIC50 [9]: 8.27 | pIC50 (A2780): 7.66 | inhibition [10]: Active | pIC50 [11]: 9.00 | pIC50 [12]: 6.71 | pIC50 (IGROV-1 [13]): 7.92 | inhibition [14]: Active | pIC50 (IGROV-1 [15]): 7.52 | inhibition [16]: < 30%
